# ChEMBL document CHEMBL4359878, “Discovery of 4-piperazinyl-2-aminopyrimidine derivatives as dual inhibitors of JAK2 and FLT3” (Eur J Med Chem, 2019)
# Tests used:
# [1] = target: T1, Tyrosine-protein kinase JAK2 (Homo sapiens, UniProt O60674); assay: Inhibition of N-terminal His-tagged human JAK2 catalytic domain (826 to 1132 resiudes) expressed in baculovirus expression system at 100 nM using FAM-labeled peptide as substrate preincubated for 10 mins followed by substrate addition measured after 1 hr in presence of ATP by mobility shift assay relative to control
# Procedure, shortened: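 Single-concentration (100 nM) percent inhibition in the mobility-shift JAK2 assay. Enzyme was preincubated with compound for 10 min at room temperature in HEPES pH 7.5/Brij-35 buffer. FAM-peptide and ATP were then added and the reaction run for 1 h at 28 °C before EDTA stop. Inhibition = (max−conversion)/(max−min)×100. Each compound was tested at least twice and the values averaged.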
# [2] = test system: HEL; assay: Induction of cell cycle arrest in human HEL cells assessed as accumulation at S phase at 0.33 uM after 72 hrs by propidium iodide-staining based flow cytometry (reference value: 41.47%); type: functional
# Procedure, shortened: (§1)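 Subconfluent HEL cells were treated for 72 h at 0.33, 1.0, 3.0 or 9.0 μM, with untreated cells as control. Cultures were pulsed with 10 μM BrdU for 30 min at 37 °C before harvest, then PBS-washed, fixed in 70% ethanol and denatured in 2 M HCl. After neutralization, cells were stained with fluorescein anti-BrdU antibody and propidium iodide. DNA content was measured by flow cytometry with 488 nm excitation.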
# [3] = test system: HEL; assay: Induction of cell cycle arrest in human HEL cells assessed as accumulation at G2 phase at 0.33 uM after 72 hrs by propidium iodide-staining based flow cytometry (reference value: 15.10%); type: functional; procedure, shortened: as §1
# [4] = test system: HEL; assay: Induction of cell cycle arrest in human HEL cells assessed as accumulation at S phase at 1 uM after 72 hrs by propidium iodide-staining based flow cytometry (reference value: 41.47%); type: functional; procedure, shortened: as §1
# [5] = test system: HEL; assay: Induction of cell cycle arrest in human HEL cells assessed as accumulation at S phase at 3 uM after 72 hrs by propidium iodide-staining based flow cytometry (reference value: 41.47%); type: functional; procedure, shortened: as §1
# [6] = test system: HEL; assay: Induction of cell cycle arrest in human HEL cells assessed as accumulation at S phase at 9 uM after 72 hrs by propidium iodide-staining based flow cytometry (reference value: 41.47%); type: functional; procedure, shortened: as §1
# [7] = test system: HEL; assay: Induction of cell cycle arrest in human HEL cells assessed as accumulation at G2 phase at 9 uM after 72 hrs by propidium iodide-staining based flow cytometry (reference value: 15.10%); type: functional; procedure, shortened: as §1
# [8] = test system: HEL; assay: Induction of apoptosis in human HEL cells assessed as viable cells at 0.33 uM after 72 hrs by FITC-annexin V/propidium iodide-double staining based flow cytometry (reference value: 93.77%); type: functional; settings: read-out: Activity
# [9] = test system: HEL; assay: Induction of apoptosis in human HEL cells assessed as late apoptotic cells at 0.33 uM after 72 hrs by FITC-annexin V/propidium iodide-double staining based flow cytometry (reference value: 1.63%); type: functional
# [10] = test system: HEL; assay: Induction of apoptosis in human HEL cells assessed as necrotic cells at 0.33 uM after 72 hrs by FITC-annexin V/propidium iodide-double staining based flow cytometry (reference value: 2.40%); type: functional
# [11] = test system: HEL; assay: Induction of apoptosis in human HEL cells assessed as late apoptotic cells at 1 uM after 72 hrs by FITC-annexin V/propidium iodide-double staining based flow cytometry (reference value: 1.63%); type: functional
# [12] = test system: HEL; assay: Induction of apoptosis in human HEL cells assessed as necrotic cells at 1 uM after 72 hrs by FITC-annexin V/propidium iodide-double staining based flow cytometry (reference value: 2.40%); type: functional
# [13] = test system: HEL; assay: Induction of apoptosis in human HEL cells assessed as early apoptotic cells at 3 uM after 72 hrs by FITC-annexin V/propidium iodide-double staining based flow cytometry (reference value: 2.23%); type: functional
# [14] = test system: HEL; assay: Induction of apoptosis in human HEL cells assessed as viable cells at 9 uM after 72 hrs by FITC-annexin V/propidium iodide-double staining based flow cytometry (reference value: 93.77%); type: functional; settings: read-out: Activity
# [15] = target: T1, Tyrosine-protein kinase JAK2; assay: Inhibition of N-terminal His-tagged human JAK2 catalytic domain (826 to 1132 resiudes) expressed in baculovirus expression system using FAM-labeled peptide as substrate preincubated for 10 mins followed by substrate addition measured after 1 hr in presence of ATP by mobility shift assay
# Procedure, shortened: (§2)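 Caliper mobility-shift assay with recombinant kinase in 50 mM HEPES pH 7.5, 0.0015% Brij-35. Compound was diluted from DMSO and preincubated with enzyme for 10 min at room temperature. FAM-labeled peptide plus ATP was then added and the reaction run for 1 h at 28 °C. It was stopped with an EDTA (50 mM) buffer. Conversion gave percent inhibition relative to max/min controls, and IC50 came from a four-parameter Hill fit. Duplicate wells were used.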
# [16] = target: T2, Receptor-type tyrosine-protein kinase FLT3 (Homo sapiens, UniProt P36888); assay: Inhibition of N-terminal GST-tagged human FLT3 cytoplasmic domain (564 to 993 residues) expressed in baculovirus expression system musing FAM-labeled peptide as substrate preincubated for 10 mins followed by substrate addition measured after 1 hr in presence of ATP by mobility shift assay; procedure, shortened: as §2
# T2 sequence (P36888 whole entry): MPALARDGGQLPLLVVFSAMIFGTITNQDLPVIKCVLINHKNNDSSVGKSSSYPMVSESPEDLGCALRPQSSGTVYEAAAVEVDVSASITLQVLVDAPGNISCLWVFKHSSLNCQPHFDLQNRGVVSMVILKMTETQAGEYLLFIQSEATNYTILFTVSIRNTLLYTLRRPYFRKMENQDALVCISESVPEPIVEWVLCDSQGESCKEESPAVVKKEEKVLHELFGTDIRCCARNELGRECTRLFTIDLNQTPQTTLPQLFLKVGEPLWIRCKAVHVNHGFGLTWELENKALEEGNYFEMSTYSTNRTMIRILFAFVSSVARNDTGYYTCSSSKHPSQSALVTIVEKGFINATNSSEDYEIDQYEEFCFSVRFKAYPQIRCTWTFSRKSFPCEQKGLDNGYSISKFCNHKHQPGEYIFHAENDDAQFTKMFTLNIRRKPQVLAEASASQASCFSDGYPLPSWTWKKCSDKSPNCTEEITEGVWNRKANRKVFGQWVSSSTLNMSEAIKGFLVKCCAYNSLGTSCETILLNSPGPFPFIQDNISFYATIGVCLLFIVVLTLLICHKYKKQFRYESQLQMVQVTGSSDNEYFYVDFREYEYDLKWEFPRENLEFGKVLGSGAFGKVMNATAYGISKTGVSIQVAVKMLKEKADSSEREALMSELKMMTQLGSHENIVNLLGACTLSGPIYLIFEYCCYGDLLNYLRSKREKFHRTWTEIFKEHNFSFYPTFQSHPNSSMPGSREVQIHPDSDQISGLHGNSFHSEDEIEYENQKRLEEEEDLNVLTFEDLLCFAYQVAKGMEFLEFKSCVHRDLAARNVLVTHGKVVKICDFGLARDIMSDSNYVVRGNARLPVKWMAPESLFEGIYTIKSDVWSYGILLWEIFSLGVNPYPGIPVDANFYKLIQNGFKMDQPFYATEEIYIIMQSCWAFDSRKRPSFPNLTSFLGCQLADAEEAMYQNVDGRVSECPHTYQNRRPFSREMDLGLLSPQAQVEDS
# T1 sequence (O60674 whole entry, the tested form may be a part): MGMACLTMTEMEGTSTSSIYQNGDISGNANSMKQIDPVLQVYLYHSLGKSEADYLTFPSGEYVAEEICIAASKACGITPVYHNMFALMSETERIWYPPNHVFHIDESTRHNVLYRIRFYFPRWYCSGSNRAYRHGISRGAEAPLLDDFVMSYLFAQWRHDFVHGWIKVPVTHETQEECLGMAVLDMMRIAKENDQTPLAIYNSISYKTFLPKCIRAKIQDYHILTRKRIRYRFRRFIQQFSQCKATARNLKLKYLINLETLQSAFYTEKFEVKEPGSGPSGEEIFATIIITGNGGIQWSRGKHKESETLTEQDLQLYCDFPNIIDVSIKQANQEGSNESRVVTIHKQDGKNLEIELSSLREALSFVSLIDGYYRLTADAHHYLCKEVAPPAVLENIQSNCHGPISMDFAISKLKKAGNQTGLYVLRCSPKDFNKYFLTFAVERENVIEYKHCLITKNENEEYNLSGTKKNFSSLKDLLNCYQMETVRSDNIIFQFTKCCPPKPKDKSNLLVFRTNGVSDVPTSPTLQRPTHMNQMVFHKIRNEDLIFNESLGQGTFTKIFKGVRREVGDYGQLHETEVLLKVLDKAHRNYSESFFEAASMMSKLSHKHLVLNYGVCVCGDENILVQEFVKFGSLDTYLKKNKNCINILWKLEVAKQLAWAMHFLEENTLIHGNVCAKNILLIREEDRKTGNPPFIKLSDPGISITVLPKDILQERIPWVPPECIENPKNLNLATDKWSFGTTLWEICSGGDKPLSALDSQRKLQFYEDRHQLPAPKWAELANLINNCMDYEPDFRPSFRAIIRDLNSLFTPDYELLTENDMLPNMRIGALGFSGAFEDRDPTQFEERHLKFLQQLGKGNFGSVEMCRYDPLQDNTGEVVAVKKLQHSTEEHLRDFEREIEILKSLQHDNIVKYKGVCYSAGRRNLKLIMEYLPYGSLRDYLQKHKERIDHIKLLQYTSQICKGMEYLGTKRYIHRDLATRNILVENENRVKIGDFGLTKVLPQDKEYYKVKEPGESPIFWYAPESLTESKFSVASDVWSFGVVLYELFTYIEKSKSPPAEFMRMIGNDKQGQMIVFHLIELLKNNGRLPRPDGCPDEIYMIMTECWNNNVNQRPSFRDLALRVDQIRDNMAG
smiles,measurement,setting,value
CC(=O)c1ccc(NC(=O)N2CCN(c3ccnc(Nc4ccc(N5CCOCC5)cc4)n3)CC2)cc1,inhibition,[1],86.7%
same,Activity,[2],38.62%
same,Activity,[3],7.31%
same,Activity,[4],31.59%
same,Activity,[5],22.24%
same,Activity,[6],19.26%
same,Activity,[7],2.07%
same,viability at 0.33 µM,[8],88.3%
same,Activity,[9],4.3%
same,Activity,[10],3.3%
same,Activity,[11],22.4%
same,Activity,[12],12.73%
same,Activity,[13],31.87%
same,viability at 9 µM,[14],24.3%
same,IC50,[15],27 nM
same,IC50,[16],30 nM
